The nature of assay [1]: RPL19A-GFP modulators, yeast TOR pathway, confirmation, cell-based, S. cerevisiae, flow cytometry, cherry picks, mother/daughter gates (AID 2270;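 active = GFP response below 50% of the DMSO control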). To be noted: S. cerevisiae RPL19A-GFP strain, 3 h, at 10 µM, stronger effect = lower value, 100 = same GFP as DMSO wells.
Assay [2] is described as follows: LAP4-GFP expression modulators in yeast, confirmation, cell-based, cherry picks, flow cytometry, mother/daughter gates (AID 2271;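 active = GFP response above 150% of the DMSO control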;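 note: ratio of sample to DMSO plate mean so 100% equals DMSO level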). To be noted: S. cerevisiae LAP4-GFP strain, 3 h, at 10 µM, stronger effect = higher value, 100 means same as DMSO control. In short, it runs like this: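 System: Alexa 633-stained baker's yeast GFP-fusion strain / Medium: synthetic complete (SC) yeast growth medium / Doses: compound at 10 µM, single point / Times: 3 h treatment at 30 °C with rotation / Detection: HT flow cytometry, GFP fluorescence channel / Benchmarks: DMSO-only negative wells, rapamycin 400 ng/mL positive wells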

Assay [3] is described as follows: modulators of MEP2-GFP levels in yeast, confirmation, S. cerevisiae, flow cytometry GFP, cherry picks (AID 2272;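 active = GFP response above 150% of the DMSO control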;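 note: ratio of well signal to plate DMSO mean so 100% equals DMSO level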). The following applies: S. cerevisiae MEP2-GFP strain, 3 h, at 10 µM, stronger effect = higher value.
The nature of assay [4]: AGP1-GFP expression modulators, hit retest, confirmation, cell-based, flow cytometry, S. cerevisiae, cherry picks (AID 2273).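 Note: median GFP channel fluorescence over the whole cell population gate.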 The following applies: S. cerevisiae AGP1-GFP strain, 3 h, at 10 µM.
A short description of assay [5]: modulators of CIT2-GFP expression in yeast, confirmation, S. cerevisiae, GFP fusion, cherry picks, mother/daughter gates (AID 2274). The following applies: S. cerevisiae CIT2-GFP strain, flow cytometry, 3 h, at 10 µM, stronger effect = higher value.
The mark [6] stands for this setting: measured here: daughter cell gate.
The mark [7] stands for this setting: measured here: mother cell gate.
The mark [8] stands for this setting: measured here: daughter cell gate response.
The mark [9] stands for this setting: measured here: mother cell gate response.

Activity calls are given as the source filed them.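 Rule for the calls, unless noted: active = GFP response above 150% of the DMSO level; inconclusive = fewer than 70 events counted for a yeast strain; inactive = the rest.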

The text below walks through data of PubChem BioAssay.

`Cc1ccc2nc(/C(C#N)=C/c3ccc(O)c(O)c3)[nH]c2c1`: the GFP response vs DMSO is 103% (inactive) in assay [1], 102% in assay [1] (setting [6]), 105% in assay [1] (setting [7]) and 230% (active) in assay [3]. For the same compound, the GFP response relative to DMSO in assay [2] was 123% (inactive); in assay [2] (setting [8]), 110%; in assay [2] (setting [9]) it was 133%. For the same compound, the GFP response, % of DMSO was 102% (inactive) in assay [4], 128% (inactive) in assay [5], 114% in assay [5] (setting [6]) and 140% in assay [5] (setting [7]).
In the case of `CCN(CC)c1ccc(/C=C2\SC(=O)N(C(C)C)C2=O)o1`, the GFP response vs DMSO in assay [1] was 99.6% (inactive); in assay [1] (setting [6]) it was 99.8%; in assay [1] (setting [7]), 96.5%; in assay [3], 132% (inactive). For the same compound, the results for the GFP response relative to DMSO in assay [2], in assay [2] (setting [8]) and in assay [2] (setting [9]) were 117% (inactive), 116% and 117%, respectively. The GFP response, % of DMSO was 105% (inactive) in assay [4], 112% (inactive) in assay [5], 115% in assay [5] (setting [6]) and 110% in assay [5] (setting [7]).
As for `O=S(=O)(c1ccc(C2CCCCC2)cc1)N1CCOCC1`, the GFP response vs DMSO in assay [1] is 92.4% (inactive); in assay [1] (setting [6]), 92.7%; in assay [1] (setting [7]), 90.1%; in assay [3] it was 105% (inactive). In addition, the GFP response relative to DMSO in assay [2] was 102% (inactive); in assay [2] (setting [8]), 97.5%; in assay [2] (setting [9]), 105%. Besides, the GFP response, % of DMSO in assay [4] was 102% (inactive); in assay [5], 100% (inactive); in assay [5] (setting [6]), 93.8%; in assay [5] (setting [7]) it was 101%.
On to `CCN(CC)CCCN(C(=O)c1ccc(Br)cc1)c1nc(-c2ccc(OC)cc2)cs1`, for which the GFP response vs DMSO was 96.5% (inactive) in assay [1], 97.3% in assay [1] (setting [6]), 96.9% in assay [1] (setting [7]) and 101% (inactive) in assay [3]. The GFP response relative to DMSO was 95.3% (inactive) in assay [2], 99% in assay [2] (setting [8]) and 94.4% in assay [2] (setting [9]). Further, the GFP response, % of DMSO in assay [4] is 97.9% (inactive); in assay [5], 95.8% (inactive); in assay [5] (setting [6]), 95.8%; in assay [5] (setting [7]) it was 98.2%.
For `Cc1ccc(C(=O)O/N=C(\N)Cc2cccs2)c(Cl)c1`, the GFP response vs DMSO in assay [1] was 104% (inactive); in assay [1] (setting [6]), 102%; in assay [1] (setting [7]) it was 99.3%; in assay [3], 105% (inactive). The figures for the GFP response relative to DMSO in assay [2], in assay [2] (setting [8]) and in assay [2] (setting [9]) were 125% (inactive), 114% and 123%, respectively. In addition, the GFP response, % of DMSO in assay [4] is 70.7% (inactive); in assay [5], 129% (inactive); in assay [5] (setting [6]) it was 117%; in assay [5] (setting [7]), 129%.
Take `COc1ccc(-c2nc3cc(C)ccn3c2NCC2CCCO2)cc1OC` (configuration not stated): the GFP response vs DMSO is 94.8% (inactive) in assay [1], 96.4% in assay [1] (setting [6]), 93.4% in assay [1] (setting [7]) and 99% (inactive) in assay [3]. The GFP response relative to DMSO in assay [2] is 97% (inactive); in assay [2] (setting [8]), 94.2%; in assay [2] (setting [9]) it was 96.2%. Also, the GFP response, % of DMSO in assay [4] is 104% (inactive); in assay [5], 100% (inactive); in assay [5] (setting [6]) it was 101%; in assay [5] (setting [7]) it was 99.3%.
Turning to `COc1ccc(CC(=O)NCc2ccccn2)cc1OC`, the GFP response vs DMSO in assay [1] was 97.6% (inactive); in assay [1] (setting [6]), 97.8%; in assay [1] (setting [7]) it was 98%; in assay [3] it was 100% (inactive). Besides, the GFP response relative to DMSO was 93.8% (inactive) in assay [2], 95.6% in assay [2] (setting [8]) and 96.2% in assay [2] (setting [9]). Moreover, the GFP response, % of DMSO in assay [4] was 100% (inactive); in assay [5], 97.8% (inactive); in assay [5] (setting [6]) it was 96.5%; in assay [5] (setting [7]), 95.5%.
For the compound `Cn1cc(/C=C/c2cc[n+](C)cc2)c2cc(F)ccc21`, the GFP response vs DMSO in assay [1] is 102% (inactive); in assay [1] (setting [6]) it was 102%; in assay [1] (setting [7]), 102%; in assay [3] it was 134% (inactive). Also, the results for the GFP response relative to DMSO in assay [2], in assay [2] (setting [8]) and in assay [2] (setting [9]) were 115% (inactive), 117% and 116%, respectively. Moreover, the GFP response, % of DMSO in assay [4] was 103% (inactive); in assay [5] it was 115% (inactive); in assay [5] (setting [6]) it was 116%; in assay [5] (setting [7]), 114%.
For `CC(NC(=O)C1CCC(CNS(=O)(=O)c2ccccc2)CC1)c1ccccc1` (configuration not stated), the GFP response vs DMSO in assay [1] was 101% (inactive); in assay [1] (setting [6]) it was 102%; in assay [1] (setting [7]), 101%; in assay [3] it was 104% (inactive). The GFP response relative to DMSO in assay [2] was 100% (inactive); in assay [2] (setting [8]) it was 102%; in assay [2] (setting [9]), 99.5%. Further, the GFP response, % of DMSO in assay [4] was 107% (inactive); in assay [5] it was 99.3% (inactive); in assay [5] (setting [6]), 100%; in assay [5] (setting [7]), 96.8%.
Turning to `O=C1CC(SCc2nc3ccccc3[nH]2)C(=O)N1c1ccc(F)cc1` (configuration not stated), the GFP response vs DMSO in assay [1] was 102% (inactive); in assay [1] (setting [6]), 101%; in assay [1] (setting [7]), 100%; in assay [3] it was 110% (inactive). The GFP response relative to DMSO in assay [2] is 110% (inactive); in assay [2] (setting [8]), 108%; in assay [2] (setting [9]), 109%. The GFP response, % of DMSO was 106% (inactive) in assay [4], 108% (inactive) in assay [5], 108% in assay [5] (setting [6]) and 107% in assay [5] (setting [7]).
Turning to `COc1ccc(Cc2nnc(NC(=O)c3ccccc3F)s2)cc1`, the GFP response vs DMSO in assay [1] is 97.6% (inactive); in assay [1] (setting [6]), 96.4%; in assay [1] (setting [7]), 98.5%; in assay [3] it was 100% (inactive). In addition, the GFP response relative to DMSO in assay [2] is 101% (inactive); in assay [2] (setting [8]), 105%; in assay [2] (setting [9]) it was 101%. Also, the GFP response, % of DMSO in assay [4] is 98.3% (inactive); in assay [5], 100% (inactive); in assay [5] (setting [6]) it was 99.7%; in assay [5] (setting [7]), 97.7%.
With `Cc1onc(-c2ccccc2)c1C(=O)NC(=S)NNC(=O)c1ccco1`, the GFP response vs DMSO in assay [1] was 101% (inactive); in assay [1] (setting [6]), 101%; in assay [1] (setting [7]) it was 102%; in assay [3], 102% (inactive). For the same compound, the GFP response relative to DMSO in assay [2] was 102% (inactive); in assay [2] (setting [8]), 104%; in assay [2] (setting [9]) it was 103%. Also, the GFP response, % of DMSO in assay [4] was 98.1% (inactive); in assay [5], 104% (inactive); in assay [5] (setting [6]), 106%; in assay [5] (setting [7]) it was 99.7%.
As to `O=S(=O)(c1ccc(Cl)cc1)c1ccccn1`, the GFP response vs DMSO in assay [1] is 96.2% (inactive); in assay [1] (setting [6]), 96.4%; in assay [1] (setting [7]) it was 95.8%; in assay [3], 101% (inactive). Besides, the GFP response relative to DMSO was 94.1% (inactive) in assay [2], 96% in assay [2] (setting [8]) and 93.4% in assay [2] (setting [9]). In addition, the GFP response, % of DMSO in assay [4] was 98.2% (inactive); in assay [5], 103% (inactive); in assay [5] (setting [6]) it was 101%; in assay [5] (setting [7]), 105%.
`O=C(Nc1ccc(S(=O)(=O)N2CCOCC2)cc1)c1ccc([N+](=O)[O-])cc1Cl`: the GFP response vs DMSO in assay [1] was 99.6% (inactive); in assay [1] (setting [6]) it was 101%; in assay [1] (setting [7]), 99.7%; in assay [3], 102% (inactive). The GFP response relative to DMSO in assay [2] is 94.1% (inactive); in assay [2] (setting [8]), 94.4%; in assay [2] (setting [9]) it was 94%. Moreover, the GFP response, % of DMSO is 91.7% (inactive) in assay [4], 101% (inactive) in assay [5], 103% in assay [5] (setting [6]) and 99.7% in assay [5] (setting [7]).
Take `CCCc1[nH]nc2c1C(c1cccnc1)C(C#N)=C(N)O2` (configuration not stated): the GFP response vs DMSO in assay [1] was 98.6% (inactive); in assay [1] (setting [6]) it was 97.9%; in assay [1] (setting [7]), 99.2%; in assay [3] it was 96.2% (inactive). Besides, the GFP response relative to DMSO in assay [2] is 99.2% (inactive); in assay [2] (setting [8]), 97.6%; in assay [2] (setting [9]) it was 98.3%. Also, the GFP response, % of DMSO in assay [4] is 103% (inactive); in assay [5] it was 101% (inactive); in assay [5] (setting [6]), 99.1%; in assay [5] (setting [7]), 99.7%.
Turning to `Oc1ccccc1/C=N/c1c(-c2ccco2)nc2ccccn12`, the GFP response vs DMSO was 99.5% (inactive) in assay [1], 98.1% in assay [1] (setting [6]), 100% in assay [1] (setting [7]) and 100% (inactive) in assay [3]. Also, the GFP response relative to DMSO in assay [2] was 93.8% (inactive); in assay [2] (setting [8]), 97.2%; in assay [2] (setting [9]), 97.2%. Besides, the GFP response, % of DMSO is 102% (inactive) in assay [4], 102% (inactive) in assay [5], 99.7% in assay [5] (setting [6]) and 102% in assay [5] (setting [7]).
As to `COc1ccc(-c2nnc(NC(=O)c3ccc(S(=O)(=O)N4COCC4(C)C)cc3)o2)cc1`, the GFP response vs DMSO in assay [1] is 96.5% (inactive); in assay [1] (setting [6]) it was 98.1%; in assay [1] (setting [7]), 94%; in assay [3], 103% (inactive). Besides, the GFP response relative to DMSO was 95.3% (inactive) in assay [2], 92.9% in assay [2] (setting [8]) and 97.4% in assay [2] (setting [9]). The GFP response, % of DMSO in assay [4] is 103% (inactive); in assay [5], 98.6% (inactive); in assay [5] (setting [6]) it was 99.3%; in assay [5] (setting [7]), 98.2%.
